Laboratory results: article PMC3782865 (Journal of medicinal chemistry, 2013)
Entries after “also recorded” stand apart in the source; their conditions may differ. Structures can show the parent of a compound that is named as a salt. Where two headings read alike, the source gives them in different places. Values belong to the compound of their own block, whether it stands above or below them.

Columns and labels:
[1] = test system: trypsin-like (Tr-L) sites of purified 26S proteasomes from rabbit muscles; test: Inhibition of purified 26S proteasomes, trypsin-like sites; format: biochemical; settings: purified rabbit 26S proteasomes
RPMI-8226 cells [2] = test: Viability of RPMI-8226 cells, Alamar Blue assay; format: cell-based; settings: for Toxicity to cells as a single agent: 4a 1 µM, 3 27 µM
How it was run: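 RPMI-8226 myeloma cells grown in RPMI-1640 with 10% FBS, penicillin, streptomycin and plasmocin in a humidified 5% CO2 incubator. Cells were exposed to bortezomib or carfilzomib for 1 h, then to test compound (1 µM or 27 µM) or mock for 47 h. Viable cells were measured by Alamar Blue dye conversion. Mean ± SEM of three (bortezomib) or two to seven (carfilzomib) biological replicates.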

RPMI-8226 cells [3] = settings: cited from earlier work
[4] = test system: proteasome trypsin-like (Tr-L) sites in NCI-H929 and RPMI-8226 multiple myeloma cells; format: cell-based; settings: for IC50: ProteasomeGlo
[5] = target: T1, proteasome caspase-like (Casp-L) sites in NCI-H929 and RPMI-8226 multiple myeloma cells (Homo sapiens, UniProt P28072); format: cell-based
T1 sequence (P28072 1-239): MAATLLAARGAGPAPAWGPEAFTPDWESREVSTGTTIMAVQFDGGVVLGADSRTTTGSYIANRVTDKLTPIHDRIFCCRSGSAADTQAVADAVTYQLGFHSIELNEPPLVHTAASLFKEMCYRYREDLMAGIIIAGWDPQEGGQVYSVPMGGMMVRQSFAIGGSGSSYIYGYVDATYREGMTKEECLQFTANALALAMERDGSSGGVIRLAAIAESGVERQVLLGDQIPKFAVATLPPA

[6] = target: T2, proteasome trypsin-like sites (Mus musculus, UniProt P70195); test: Inhibition of trypsin-like sites in mice; format: in vivo; settings: manuscript in preparation
T2 sequence (P70195 44-277): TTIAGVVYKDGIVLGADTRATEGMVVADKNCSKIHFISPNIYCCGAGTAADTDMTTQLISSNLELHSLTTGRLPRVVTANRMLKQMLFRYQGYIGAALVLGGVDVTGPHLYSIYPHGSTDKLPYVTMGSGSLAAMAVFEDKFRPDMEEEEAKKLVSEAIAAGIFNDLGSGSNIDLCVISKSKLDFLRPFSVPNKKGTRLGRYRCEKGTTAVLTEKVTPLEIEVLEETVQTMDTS

[7] = test system: cathepsins in NCI-H929 cells; test: Cathepsins activity assay; format: cell-based; settings: 6 h treatment, Z-FR-amc
How it was run: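 Treated and mock-treated cells were washed in PBS and permeabilised on ice with 0.05% digitonin in Tris-HCl pH 7.5 buffer. Cytosol was removed by centrifugation (15 min, 20 000g, 4 °C), and pellets were lysed in Bis-Tris pH 5.5/0.5% CHAPS. Protein-normalised acidic extracts were added to 40 µM substrate in phosphate buffer pH 6.0 with EDTA and DTT. Amc fluorescence was read continuously for 30 min, with rates taken from progress-curve slopes.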

[8] = target: proteasome active sites (β2, β5) in extracts of HEK-293T cells (Homo sapiens, UniProt P28074+Q99436); test: Competition assays in HEK-293T cell lysate with activity-based probes; format: biochemical; settings: HEK-293 extracts
[9] = read-out: IC50 Tr-L, NCI-H929, NCI-H929 cells, 6 h treatment

Compound: CC(C)C[C@H](NC(=O)[C@H](Cc1ccccc1)N=[N+]=[N-])C(=O)N[C@@H](CC(C)C)C(=O)N[C@H](/C=C/S(C)(=O)=O)Cc1ccc(CN)cc1 [compound 4a, N3Phe-Leu-Leu-Phe(4-CH2NH2)VS TFA Salt]
Inhibition of trypsin-like sites in mice [6]: capable of inhibiting trypsin-like sites in mice | Toxicity to cells as a single agent (RPMI-8226 cells [2]): not toxic; also recorded: no effect on cells when used as a single agent | Sensitization to bortezomib (RPMI-8226 cells [2]; bortezomib 1 h, then 47 h 4a (1 µM)): sensitized them to bortezomib | Treatment time to steady-state inhibition of trypsin-like activity ([4]; RPMI-8226 cells): 1 h | Inhibition of cathepsins in cells [7]: Partial inhibition of cathepsins

Compound: Cc1c(O)cccc1C(=O)N[C@H](C(=O)N[C@@H](CO)C(=O)N[C@H](/C=C/S(C)(=O)=O)Cc1ccc(CN)cc1)C(C)C [compound 8]
Difference in inhibition of trypsin-like activity (IC50) between NCI-H929 and RPMI-8226 cells ([4]; 6 h treatment): greater than 10 fold | IC50 [4, 9]: 200 nM | IC50 ([4]; read-out: IC50 Tr-L, RPMI-8226, RPMI-8226 cells, 6 h treatment): 3200 nM | IC50 [5]: > 30000 nM | Inhibition of cathepsins in cells [7]: did not cause any inhibition of cathepsins

Compound: Cc1c(O)cccc1C(=O)N[C@H](C(=O)N[C@@H](CO)C(=O)N[C@H](/C=C/S(C)(=O)=O)Cc1ccc(N)cc1)C(C)C [compound 9]
IC50 (Chym-L)/IC50 (Tr-L) [1]: ≪0.0067

Compound: CC(C)C[C@H](NC(=O)[C@H](Cc1ccncc1)NC(=O)[C@H](Cc1ccccc1)N=[N+]=[N-])C(=O)N[C@H](/C=C/S(C)(=O)=O)Cc1ccc(CN)cc1 [compound 10]
Inhibition of cathepsins in cells [7]: partly reduced cathepsin activity

Compound: CC(C)C[C@H](NC(=O)[C@H](Cc1ccc(N)cc1)NC(=O)[C@H](Cc1ccccc1)N=[N+]=[N-])C(=O)N[C@H](/C=C/S(C)(=O)=O)Cc1ccc(CN)cc1 [compound 11]
Inhibition of cathepsins in cells [7]: behaved similarly to 4a

Compound: CC(C)C[C@H](NC(=O)[C@H](Cc1ccc(CN)cc1)NC(=O)[C@H](Cc1ccccc1)N=[N+]=[N-])C(=O)N[C@H](/C=C/S(C)(=O)=O)Cc1ccc(CN)cc1 [compound 12]
Inhibition/labeling of proteasome active sites in extracts [8]: most potent inhibitor in extracts | Inhibition of cathepsins in cells [7]: slightly more potent inhibitor of cathepsins

Compound: CC1=CC(C)=[N+]2C1=C(CCCCc1cn([C@@H](Cc3ccccc3)C(=O)N[C@@H](CC(C)C)C(=O)N[C@@H](CC(C)C)C(=O)N[C@H](/C=C/S(C)(=O)=O)Cc3ccc(CN)cc3)nn1)c1c(C)cc(C)n1[B-]2(F)F [compound 19, Bodipy-triazole-Phe-Leu-Leu-Phe(4-CH2NH2)VS TFA Salt]
Inhibition/labeling of proteasome active sites in extracts [8]: reacted with β2 and β5 subunits

Compound: CC1=CC(C)=[N+]2C1=C(CCCCc1cn([C@@H](Cc3ccccc3)C(=O)N[C@@H](Cc3ccc(CN)cc3)C(=O)N[C@@H](CC(C)C)C(=O)N[C@H](/C=C/S(C)(=O)=O)Cc3ccc(CN)cc3)nn1)c1c(C)cc(C)n1[B-]2(F)F [compound 20]
Inhibition/labeling of proteasome active sites in extracts [8]: reduced the specificity

Compound: O=C(CCCCCCC(=O)Nc1ccccc1)NO [varinostat, reference compound]
Viability (RPMI-8226 cells [2]; 1 µM, 48 h treatment, single agent): 38.6 ± 0.5%

Now from value to compound, other results behind:

IC50 (Chym-L)/IC50 (Tr-L) [1]: >30
Compound: CC(=O)N[C@@H](CC(C)C)C(=O)N[C@@H](CC(C)C)C(=O)N[C@@H](CCCNC(=N)N)C(=O)[C@@]1(C)CO1 [1a]

IC50 (Chym-L)/IC50 (Tr-L) [1]: >375
Compound: CC(=O)N[C@@H](CCCNC(=N)N)C(=O)N[C@@H](CC(C)C)C(=O)N[C@@H](CCCNC(=N)N)C(=O)[C@@]1(C)CO1 [compound 2]

IC50 [4, 9]: 900 nM | IC50 [5]: > 30000 nM
Compound: Cc1c(O)cccc1C(=O)N[C@H](C(=O)N[C@@H](CO)C(=O)N[C@@H](CCCNC(=N)N)C(=O)[C@@]1(C)CO1)C(C)C [compound 3]
Toxicity to cells as a single agent (RPMI-8226 cells [2]): no effect on cells when used as a single agent | Toxicity to myeloma cells as a single agent (RPMI-8226 cells [3]): not toxic | Treatment time to steady-state inhibition of trypsin-like activity ([4]; RPMI-8226 cells): > 6 h

IC50 (Chym-L)/IC50 (Tr-L) [1]: <0.00017
Compound: CC(C)C[C@@H](/C=C/S(C)(=O)=O)NC(=O)[C@H](CC(C)C)NC(=O)[C@H](Cc1ccc(N)cc1)NC(=O)[C@H](Cc1ccccc1)N=[N+]=[N-] [compound 16]
